ChEMBL document CHEMBL1124408, “3-aminopyridazine derivatives with atypical antidepressant, serotonergic, and dopaminergic activities” (J Med Chem, 1989)

Assays:
Mus musculus [1] = assay: Compound was tested for antidepressant activity against reserpine induced ptosis in mice after intraperitoneal administration.; value ranges from 27-31; type: functional; settings: ip
In short: (§1)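 Female CD1 mice (18-22 g) received the drug in distilled water/gum tragacanth ip at multiple doses (7-20 mice/dose), given together with reserpine (2 mg/kg iv). One hour later, palpebral ptosis (half or more of the lid closed) was scored all-or-none. Screening dose was at most 50% of the seizure threshold dose.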

Mus musculus [2] = assay: Serotonergic activity was determined by measuring the potentiation of 5-hydroxytryptophan in mice upon ip administration; type: functional
In short: (§2)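 Drug was injected ip in distilled water/gum tragacanth to female CD1 mice (18-22 g) at multiple doses (7-20 mice/dose), 30 min before a threshold dose of L-5-HTP (200 mg/kg ip). Mice were held singly in small cages, and tremor was scored all-or-none over the 20 min after L-5-HTP.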

Mus musculus [3] = assay: Ability to modify turning behavior of mice after intraperitoneal administration; type: functional; settings: ip, read-out: MED
In short: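 Female CD1 mice (25-30 g) were lesioned by stereotaxic injection of 6-OHDA (10 μg in 1 μL saline with 1 mg/mL ascorbic acid) into the right striatum under pentobarbitone (60 mg/kg ip). Seven days later, drug in distilled water/gum tragacanth was given ip at multiple doses (7-20 mice/dose). Ipsilateral turns were counted for 2 min starting 30 min post-dose.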

[4] = Acute toxicity in mice after intraperitoneal administration.; settings: mouse, in vivo, ip, LD50
Mus musculus [5] = assay: Serotonergic activity by measuring the potentiation of 5-hydroxy tryptophan in mice upon ip administration; value ranges from 4.9-6.7; type: functional; in short: as §2
Mus musculus [6] = assay: Antidepressant activity against reserpine induced ptosis in mice after intraperitoneal administration.; type: functional; settings: ip; in short: as §1
Mus musculus [7] = assay: Serotonergic activity by measuring the potentiation of 5-hydroxy tryptophan in mice upon ip administration; value ranges from 4.4-5.7; type: functional; in short: as §2
Mus musculus [8] = assay: Compound was tested for antidepressant activity against reserpine induced ptosis in mice after intraperitoneal administration.; value ranges from 5.9-7.3; type: functional; settings: ip; in short: as §1
Mus musculus [9] = assay: Compound was tested for antidepressant activity against reserpine induced ptosis in mice after intraperitoneal administration.; value ranges from 24-55; type: functional; settings: ip; in short: as §1
Mus musculus [10] = assay: Compound was tested for antidepressant activity against reserpine induced ptosis in mice after intraperitoneal administration.; value ranges from 14-18; type: functional; settings: ip; in short: as §1
Mus musculus [11] = assay: Compound was tested for antidepressant activity against reserpine induced ptosis in mice after intraperitoneal administration; value ranges from 1.8-4.1; type: functional; settings: ip; in short: as §1
Mus musculus [12] = assay: Serotonergic activity by measuring the potentiation of 5-hydroxy tryptophan in mice upon ip administration; value ranges from 3-7.9.; type: functional; in short: as §2
Mus musculus [13] = assay: Serotonergic activity by measuring the potentiation of 5-hydroxy tryptophan in mice upon ip administration; value ranges from 3.8-4.9; type: functional; in short: as §2
Mus musculus [14] = assay: Compound was tested for antidepressant activity against reserpine induced ptosis in mice after intraperitoneal administration.; value ranges from 4.0-5.7; type: functional; settings: ip; in short: as §1
Mus musculus [15] = assay: Compound was tested for antidepressant activity against reserpine induced ptosis in mice after intraperitoneal administration.; value ranges from 5.9-6.7; type: functional; settings: ip; in short: as §1
Mus musculus [16] = assay: Serotonergic activity by measuring the potentiation of 5-hydroxy tryptophan in mice upon ip administration; value ranges from 3.0-4.0; type: functional; in short: as §2

For `Cc1cc(-c2ccccc2)nnc1NCCN(C)C`, the ED50 (Mus musculus [1]) was 29 mg/kg, the ED50 (Mus musculus [2]) was over 30 mg/kg and the minimal effective dose (Mus musculus [3]) was 10 mg/kg. The LD50 [4] was 118 mg/kg.
`Cc1cc(-c2ccc(Cl)cc2)nnc1NCCN1CCOCC1` gave an ED50 (Mus musculus [5]) of 5.8 mg/kg, an ED50 (Mus musculus [6]) of over 10 mg/kg and a minimal effective dose (Mus musculus [3]) of over 2 mg/kg. The LD50 [4] was 62 mg/kg.
Work on `CCCN(CCC)CCNc1nnc(-c2ccccc2)cc1C` yielded an ED50 (Mus musculus [6]) of over 30 mg/kg, an ED50 (Mus musculus [2]) of over 30 mg/kg and a minimal effective dose (Mus musculus [3]) of 2 mg/kg. It also gave an LD50 [4] of 76 mg/kg.
Work on `N#Cc1cc(-c2ccccc2)nnc1NCCN1CCOCC1` [BAZINAPRINE] yielded an ED50 (Mus musculus [7]) of 5 mg/kg, an ED50 (Mus musculus [8]) of 6.6 mg/kg and a minimal effective dose (Mus musculus [3]) of 0.1 mg/kg.
Compound `Cc1cc(Cc2ccccc2)nnc1NCCN1CCOCC1` has an ED50 (Mus musculus [6]) of over 10 mg/kg, an ED50 (Mus musculus [2]) of over 10 mg/kg and a minimal effective dose (Mus musculus [3]) of 2 mg/kg. For the same compound, the LD50 [4] was 30 mg/kg.
In the case of `Cc1cc(C)c(NCCN2CCOCC2)nn1`, the ED50 (Mus musculus [6]) was over 50 mg/kg, the ED50 (Mus musculus [2]) was over 50 mg/kg and the minimal effective dose (Mus musculus [3]) was over 10 mg/kg. It also gave an LD50 [4] of over 100 mg/kg.
`Br.Br.Cc1cc(-c2ccc(O)cc2)nnc1NCCN1CCOCC1` [MOXIRAPRINE DIBROMIDE] showed an ED50 (Mus musculus [6]) of over 40 mg/kg, an ED50 (Mus musculus [2]) of over 100 mg/kg and a minimal effective dose (Mus musculus [3]) of 0.1 mg/kg. It also gave an LD50 [4] of over 300 mg/kg.
`Cc1cc(-c2ccccc2)nnc1NCCN1CCCC1` gave an ED50 (Mus musculus [6]) of over 30 mg/kg and an LD50 [4] of 70 mg/kg.
`CNCCNc1nnc(-c2ccccc2)cc1C` showed an ED50 (Mus musculus [9]) of 36 mg/kg, an ED50 (Mus musculus [2]) of at least 30 mg/kg and a minimal effective dose (Mus musculus [3]) of 2 mg/kg. It also gave an LD50 [4] of over 200 mg/kg.
`c1ccc(Cc2cc(-c3ccccc3)nnc2NCCN2CCOCC2)cc1` showed an ED50 (Mus musculus [6]) of over 50 mg/kg, an ED50 (Mus musculus [2]) of over 50 mg/kg and a minimal effective dose (Mus musculus [3]) of 2 mg/kg. The LD50 [4] was 131 mg/kg.
In the case of `Cc1cc(-c2ccccc2)nnc1NCCN`, the ED50 (Mus musculus [10]) was 16 mg/kg, the ED50 (Mus musculus [2]) was over 30 mg/kg and the minimal effective dose (Mus musculus [3]) was 0.5 mg/kg. It also gave an LD50 [4] of 300 mg/kg.
For `CN(C)CCCN1c2ccccc2CCc2ccc(Cl)cc21` [CLOMIPRAMINE], the ED50 (Mus musculus [11]) was 3.3 mg/kg and the ED50 (Mus musculus [12]) was 4.8 mg/kg.
For `Br.Br.Cc1cc(-c2cccc(O)c2)nnc1NCCN1CCOCC1`, the ED50 (Mus musculus [6]) was over 50 mg/kg, the ED50 (Mus musculus [2]) was over 30 mg/kg and the minimal effective dose (Mus musculus [3]) was 10 mg/kg. It also gave an LD50 [4] of over 200 mg/kg.
`Cc1cc(-c2cccc(Cl)c2)nnc1NCCN1CCOCC1` showed an ED50 (Mus musculus [6]) of over 10 mg/kg, an ED50 (Mus musculus [2]) of over 10 mg/kg and a minimal effective dose (Mus musculus [3]) of over 2 mg/kg. For the same compound, the LD50 [4] was 21 mg/kg.
Work on `COc1ccc(-c2cc(C)c(NCCN3CCOCC3)nn2)cc1` yielded an ED50 (Mus musculus [6]) of over 5 mg/kg, an ED50 (Mus musculus [2]) of over 5 mg/kg and a minimal effective dose (Mus musculus [3]) of over 2 mg/kg. It also gave an LD50 [4] of 19 mg/kg.
Compound `Cc1cc(-c2cccc3ccccc23)nnc1NCCN1CCOCC1` has an ED50 (Mus musculus [6]) of over 2.5 mg/kg, an ED50 (Mus musculus [2]) of over 2.5 mg/kg and a minimal effective dose (Mus musculus [3]) of 0.01 mg/kg. It also gave an LD50 [4] of 7 mg/kg.
Compound `COc1ccccc1-c1cc(C)c(NCCN2CCOCC2)nn1` has an ED50 (Mus musculus [6]) of over 10 mg/kg, an ED50 (Mus musculus [2]) of over 10 mg/kg and a minimal effective dose (Mus musculus [3]) of 0.5 mg/kg. The LD50 [4] was 40 mg/kg.
Compound `Cc1ccc(-c2cc(C)c(NCCN3CCOCC3)nn2)cc1` has an ED50 (Mus musculus [6]) of over 15 mg/kg, an ED50 (Mus musculus [2]) of over 15 mg/kg and a minimal effective dose (Mus musculus [3]) of 0.5 mg/kg. It also gave an LD50 [4] of 51 mg/kg.
Compound `NC(=O)c1cc(-c2ccccc2)nnc1NCCN1CCOCC1` has an ED50 (Mus musculus [6]) of over 40 mg/kg, an ED50 (Mus musculus [2]) of over 60 mg/kg and a minimal effective dose (Mus musculus [3]) of 2 mg/kg.
`CCN(CC)CCNc1nnc(-c2ccccc2)cc1C` showed an ED50 (Mus musculus [6]) of over 30 mg/kg, an ED50 (Mus musculus [2]) of over 30 mg/kg and a minimal effective dose (Mus musculus [3]) of over 10 mg/kg. For the same compound, the LD50 [4] was 80 mg/kg.
`Cc1cc(-c2cccs2)nnc1NCCN1CCOCC1` gave an ED50 (Mus musculus [13]) of 4.2 mg/kg, an ED50 (Mus musculus [14]) of 4.8 mg/kg and a minimal effective dose (Mus musculus [3]) of over 10 mg/kg. The LD50 [4] was 59 mg/kg.
For `Clc1ccccc1Cc1cc(-c2ccccc2)nnc1NCCN1CCOCC1`, the ED50 (Mus musculus [6]) was over 50 mg/kg, the ED50 (Mus musculus [2]) was over 50 mg/kg and the minimal effective dose (Mus musculus [3]) was 10 mg/kg. It also gave an LD50 [4] of 95 mg/kg.
Compound `Cc1cc(-c2ccccc2)nnc1NCCCN` has an ED50 (Mus musculus [6]) of 50 mg/kg, an ED50 (Mus musculus [2]) of over 30 mg/kg and a minimal effective dose (Mus musculus [3]) of 0.1 mg/kg. For the same compound, the LD50 [4] was 300 mg/kg.
`c1ccc(-c2ccc(NCCN3CCOCC3)nn2)cc1` showed an ED50 (Mus musculus [15]) of 6 mg/kg, an ED50 (Mus musculus [16]) of 3.7 mg/kg and a minimal effective dose (Mus musculus [3]) of 0.5 mg/kg. For the same compound, the LD50 [4] was 250 mg/kg.
